Measurements published in ChEMBL document CHEMBL1143713, “Antimitotic activities of 2-phenylindole-3-carbaldehydes in human breast cancer cells” (Bioorg Med Chem, 2007).
Active and inactive are the calls of the source. The calls are words filed in the database; no cut-off is given here.

Assays:
[1] = tested on: MDA-MB-231; assay: Antiproliferative activity against human MDA-MB-231 cells after 4 days; format: functional, cell-based; details: MDA-MB-231, 96 h
[2] = tested on: MCF7; assay: Antiproliferative activity against human MCF7 cells after 5 days; format: functional, cell-based; details: MCF7, 120 h
[3] = Inhibition of temperature-induced tubulin polymerization of calf brain; design: species or system Bos taurus
In short: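 Tubulin from fresh calf brain cortex, purified by temperature-dependent polymerization/depolymerization cycles and checked by PAGE, in PEMG buffer. Supernatant mixed with compound in DMSO at varying concentrations, preincubated 15 min at 37 °C, chilled, then 25 mM GTP solution added. Temperature switched from 2 to 37 °C in cuvettes; turbidity at 350 nm over 20 min. Mean of two controls = 100%; IC50 from three independent experiments.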

[4] = tested on: MDA-MB-231; assay: Cell cycle arrest in MDA-MB-231 cells by accumulation at G2/M phase after 24 hrs by flow cytometry; format: functional, cell-based; details: Homo sapiens
In short: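 MDA-MB 231 cells at 70–80% confluence exposed 24 h to compounds diluted from DMF stocks (0.1% DMF final), various concentrations, vincristine reference. Cells trypsinized, fixed in 70% ethanol, DNA-extracted, stained with propidium iodide ≥30 min at room temperature. 8000–15,000 events per sample by flow cytometry; sub-G1, G0/G1, S, G2/M fractions. Representative of two experiments.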

[5] = target: Tubulin (Homo sapiens) (UniProt P68371+Q9H4B7+P0DPH7+P68366+Q13509+Q71U36+P04350+Q3ZCM7+P07437+P68363+Q9BQE3+Q6PEY2+Q13885+Q9BVA1+Q9BUF5); assay: Inhibition of tubulin polymerization at 5 uM by microplate assay; format: protein-complex assay
In short: (§1)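 Commercial microplate tubulin kit in G-PEM buffer with 5% glycerol. Compounds from DMSO stocks, diluted 1:10 in G-PEM, added to wells prewarmed to 37 °C. Cold tubulin added; absorbance at 355 nm read every minute over about 28–30 min at 37 °C after shift from 2 °C. Solvent controls; colchicine and docetaxel as references.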

[6] = tested on: U-87MG ATCC; assay: Effect on cell morphology in human U87 cells assessed as condensation of microtubule around the nucleus and loss of function at 50 nM after 3 hrs; format: functional, cell-based
In short: (§2)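 U-87 MG glioma cells at 75% confluence treated 3 h at 37 °C; vehicle ethanol. Fixed in 4% paraformaldehyde, permeabilized with 1% Triton X-100. Chromatin stained with SYTOX Green; microtubules with mouse anti-α-tubulin and Cy5 goat anti-mouse antibody (1:200). Imaged by confocal laser scanning microscopy.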

[7] = target: Tubulin; assay: Inhibition of tubulin polymerization by microplate assay; format: protein-complex assay, Homo sapiens; in short: as §1
[8] = tested on: U-87MG ATCC; assay: Effect on cell morphology in human U87 cells assessed as disruption of microtubule network and loss of function at 10 nM after 3 hrs; format: functional, cell-based; in short: as §2

| Structure (SMILES) | IC50 [1] [nM] | IC50 [2] [nM] | other results |
| --- | --- | --- | --- |
| COc1ccc(-c2[nH]c3cc(OC)ccc3c2C=O)cc1 | 35 | 160 | IC50 [3]: 1500 nM |
| CCCCCCc1ccc2[nH]c(-c3ccc(OC)cc3)c(C=O)c2c1 | 7.4 | 6 | Activity [4]: Active |
| COc1ccc(-c2[nH]c3ccc(C(C)(C)C)cc3c2C=O)cc1 | 280 | 580 |  |
| Cc1ccc(-c2[nH]c3cc(Cl)ccc3c2C=O)cc1 | 7.8 | 37 |  |
| CCCCc1ccc2[nH]c(-c3ccc(F)cc3)c(C=O)c2c1 | 350 | 200 |  |
| COc1ccc(-c2[nH]c3ccc(C)cc3c2C=O)cc1 | 86 | 140 | Activity [4]: Active |
| CCCCCCc1ccc2[nH]c(-c3ccc(C(F)(F)F)cc3)c(C=O)c2c1 | 43 | 22 |  |
| COc1ccc(-c2[nH]c3cc(Cl)ccc3c2C=O)cc1 | 27 | 65 |  |
| CCCCCc1ccc2[nH]c(-c3ccc(OC)cc3)c(/C=N\C)c2c1 | 6 | 21 |  |
| COc1ccc2c(C=O)c(-c3ccc(OC)c(O)c3)[nH]c2c1 | 800 | 1650 |  |
| CCCCc1ccc2[nH]c(-c3ccc(OC)cc3)c(C=O)c2c1 | 6.7 | 22 | Activity [4]: Active; inhibition [5]: 23%; Activity [6]: Active |
| COc1ccc2c(C=O)c(-c3ccc(C)cc3)[nH]c2c1 | 31 | 100 |  |
| COc1ccc(-c2[nH]c3ccc(F)cc3c2C=O)cc1 | 540 | 240 |  |
| Cc1ccc(-c2[nH]c3ccc(C)cc3c2C=O)cc1 | 48 | 165 |  |
| CCCCc1ccc2[nH]c(-c3ccc(OC)cc3)c(/C=N\C)c2c1 | 6 | 27 | Activity [4]: Active; IC50 [7]: 1200 nM |
| CCCCCc1ccc2[nH]c(-c3ccc(OC)cc3)c(C=O)c2c1 | 5.5 | 20 |  |
| COc1ccc(-c2[nH]c3cc(F)ccc3c2C=O)cc1 | 59 |  | IC50 [3]: 1800 nM |

| Structure (SMILES) | IC50 [1] [nM] | IC50 [2] [nM] | other results |
| --- | --- | --- | --- |
| CCCCc1ccc(-c2[nH]c3ccc(CC)cc3c2C=O)cc1 | 300 | 200 |  |
| CCCCCc1ccc2[nH]c(-c3ccc(C(F)(F)F)cc3)c(C=O)c2c1 | 42 | 67 |  |
| CC[C@]1(O)C[C@H]2CN(CCc3c([nH]c4ccccc34)[C@@](C(=O)OC)(c3cc4c(cc3OC)N(C=O)[C@H]3[C@@](O)(C(=O)OC)[C@H](OC(C)=O)[C@]5(CC)C=CCN6CC[C@]43[C@@H]65)C2)C1 |  |  | Activity [4]: Active; Activity [8]: Active |
| CCCc1ccc2[nH]c(-c3ccc(OC)cc3)c(C=O)c2c1 | 20 | 54 |  |
| CCCCc1ccc2[nH]c(-c3ccc(C(F)(F)F)cc3)c(/C=N\O)c2c1 | 497 | 1660 |  |
| CCCCc1ccc2[nH]c(-c3ccc(C(F)(F)F)cc3)c(/C=N\C)c2c1 | 32 | 140 |  |
| C/N=C\c1c(-c2ccc(OC)cc2)[nH]c2cc(OC)ccc12 | 34 | 220 | IC50 [3]: 1800 nM |
| COc1ccc(-c2[nH]c3ccc(CC(C)C)cc3c2C=O)cc1 | 72 | 180 |  |
| CCCCc1ccc2[nH]c(-c3ccc(CC)cc3)c(C=O)c2c1 | 27 | 58 | Activity [4]: Active |
| COc1ccc(-c2[nH]c3ccc(C(C)C)cc3c2C=O)cc1 | 29 | 97 |  |
| COc1ccc(-c2[nH]c3cc(Cl)c(C)cc3c2C=O)cc1 | 26 | 62 |  |
| COc1ccc2c(C=O)c(-c3ccc(OC)c(OC)c3)[nH]c2c1 | 270 | 20 |  |
| CCCCc1ccc2[nH]c(-c3ccc(OC)cc3)c(/C=N\O)c2c1 | 40 | 212 | Activity [4]: Active |
| COc1ccc(-c2[nH]c3ccc(OC)cc3c2C=O)cc1 |  |  | IC50 [3]: 4000 nM |
| COc1cccc(-c2[nH]c3cc(OC)ccc3c2C=O)c1 | 1030 | 390 |  |
| CCCCc1ccc2[nH]c(-c3ccc(C(F)(F)F)cc3)c(C=O)c2c1 | 33 | 66 | Activity [4]: Active; Activity [5]: inactive |
| CCCCc1ccc2[nH]c(-c3ccc(C)cc3)c(C=O)c2c1 | 34 | 54 | Activity [4]: Active |
